Results from ChEMBL document CHEMBL4364303 (Eur J Med Chem, 2019).

Tests used:
Mus musculus [1] = experiment: Antiinflammatory activity in DNFB-induced ICR mouse model of auricle edema assessed as inhibition of ear swelling at 5 mg/kg, ig administered once daily for 6 days followed by 1% DNFB solution applied on right ear measured after 24 hrs relative to untreated control; assay type: functional; conditions: po
Procedure, shortened: (§1)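 Male ICR mice, 18-22 g, randomized by weight, 6 per group. Dosed by intragastric route once daily for 6 days; saline given to normal and model groups. Right ear coated with 10 uL 1% DNFB (DNFB in acetone/olive oil); left ear received acetone/olive oil only. Mice killed 24 h later and both ears weighed. Swelling = right minus left ear weight; inhibition calculated versus model control.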

[2] = Inhibition of soyabean 15-LOX preincubated for 5 mins followed by susbtrate addition measured after 10 mins by colorimetric method; set-up: species or system Glycine max
Procedure, shortened: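 Soybean lipoxygenase assessed with a commercial lipoxygenase assay kit, following the kit instructions. IC50 values determined.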

RAW264.7 = experiment: Cytotoxicity against mouse RAW264.7 cells assessed as cell viability up to 50 uM after 24 hrs by MTT assay; assay type: cell-based; conditions: raw264.7, 24 h
Procedure, shortened: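 RAW264.7 cells (ATCC), about 1.0×10^5 cells/ml, were held 2 h in serum-free medium at 37°C, 5% CO2. The supernatant was replaced with RPMI 1640 containing compound at 0, 5, 10, 20, 30, 40 or 50 μM for 24 h. MTT (5 mg/mL stock) was added for the final 4 h. Formazan was dissolved in DMSO and OD570 read. Survival was compared with blank.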

[3] = target: T1, Prostaglandin G/H synthase 1 (Ovis aries, UniProt P05979); experiment: Inhibition of ovine COX-1 using arachidonic acid as substrate incubated for 5 mins by fluorescence-based assay
T1 sequence (P05979 whole entry): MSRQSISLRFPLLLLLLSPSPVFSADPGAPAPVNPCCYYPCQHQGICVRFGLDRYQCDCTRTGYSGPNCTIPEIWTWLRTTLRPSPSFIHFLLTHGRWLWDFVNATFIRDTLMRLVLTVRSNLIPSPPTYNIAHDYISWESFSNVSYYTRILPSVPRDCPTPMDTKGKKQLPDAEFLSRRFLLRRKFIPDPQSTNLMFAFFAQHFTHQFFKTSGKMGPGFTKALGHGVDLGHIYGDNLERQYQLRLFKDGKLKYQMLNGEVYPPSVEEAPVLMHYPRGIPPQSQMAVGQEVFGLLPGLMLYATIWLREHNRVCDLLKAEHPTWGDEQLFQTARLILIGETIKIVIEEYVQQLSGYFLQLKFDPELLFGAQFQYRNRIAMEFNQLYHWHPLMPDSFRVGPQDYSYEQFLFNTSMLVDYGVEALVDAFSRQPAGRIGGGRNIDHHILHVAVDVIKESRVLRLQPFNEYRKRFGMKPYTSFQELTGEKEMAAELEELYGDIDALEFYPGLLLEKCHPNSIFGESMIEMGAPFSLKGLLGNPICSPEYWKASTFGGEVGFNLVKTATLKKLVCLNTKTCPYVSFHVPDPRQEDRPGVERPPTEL
Procedure, shortened: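 COX-1 fluorometric inhibitor-screening kit. Assay buffer, COX-1 cofactor and arachidonic acid were combined with test compound and incubated 5 min at 37 °C. Inhibition derived from RFU relative to 100%-activity and blank controls. Run in triplicate; IC50 taken from concentration curves.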

Mus musculus [4] = experiment: Antiinflammatory activity in DNFB-induced ICR mouse model of auricle edema assessed as inhibition of ear swelling at 0.5 mg/kg, ig administered once daily for 6 days followed by 1% DNFB solution applied on right ear measured after 24 hrs relative to untreated control; assay type: functional; conditions: po; procedure, shortened: as §1

Compound	inhibition in vivo at 5 mg/kg (Mus musculus [1]) [%]	further results
O=C(c1cc2cc(Cl)ccc2n1Cc1ccc(F)cc1)N1CCN(Cc2ccccc2)CC1	24	–
COc1ccc(CN2CCN(C(=O)c3cc4cc(Cl)ccc4n3Cc3ccc(F)cc3)CC2)cc1	43.1	IC50 [2]: 0.0835 µM; Activity (RAW264.7): Non-Toxic; IC50 [3]: 0.195 µM
Cc1nc(C)c(CN2CCN(C(=O)c3cc4cc(Cl)ccc4n3Cc3ccc(Cl)cc3)CC2)nc1C	64.9	IC50 [2]: 0.339 µM; IC50 [3]: 0.312 µM
Cc1cncc(CN2CCN(C(=O)c3cc4cc(Cl)ccc4n3Cc3ccc(F)cc3)CC2)c1	25.4	–
N#Cc1ccc(CN2CCN(C(=O)c3cc4cc(Cl)ccc4n3Cc3ccc(F)cc3)CC2)cc1	35.4	–
Cc1nc(C)c(CN2CCN(C(=O)c3cc4cc(Cl)ccc4n3Cc3ccc(F)cc3)CC2)nc1C	48.3	–
CN1CCN(C(=O)c2cc3cc(Cl)ccc3n2Cc2ccc(F)cc2)CC1	36.7	–
COc1ccc2[nH]cc(CCNC(=O)c3cc4cc(Cl)ccc4n3Cc3ccc(F)cc3)c2c1	50	IC50 [2]: 0.0661 µM; Activity (RAW264.7): Non-Toxic; IC50 [3]: 0.407 µM
O=C(c1cc2cc(Cl)ccc2n1Cc1ccc(Cl)cc1)N1CCN(Cc2ccc(F)cc2)CC1	29.1	–
Cc1cncc(CN2CCN(C(=O)c3cc4cc(Cl)ccc4n3Cc3ccc(Cl)cc3)CC2)c1	29.8	–
O=C(c1cc2cc(Cl)ccc2n1Cc1ccc(F)cc1)N1CCN(Cc2ccc3c(c2)OCO3)CC1	34.2	–
O=C(c1cc2cc(Cl)ccc2n1Cc1ccc(Cl)cc1)N1CCN(Cc2ccc3c(c2)OCO3)CC1	32.9	–
Cc1nc(C)c(CNC2CCN(C(=O)c3cc4cc(Cl)ccc4n3Cc3ccc(F)cc3)C2)nc1C (configuration not stated)	49.4	–
O=C(c1cc2cc(Cl)ccc2n1Cc1ccc(Cl)cc1)N1CCN(Cc2ccc(C(F)(F)F)cc2)CC1	30.4	–
Cc1ccc(CN2CCN(C(=O)c3cc4cc(Cl)ccc4n3Cc3ccc(Cl)cc3)CC2)cc1	39.2	–
COc1ccc2[nH]cc(CCNC(=O)c3cc4cc(Cl)ccc4n3Cc3ccc(Cl)cc3)c2c1	44.3	–
O=C(c1cc2cc(Cl)ccc2n1Cc1ccc(F)cc1)N1CCN(Cc2ccc(C(F)(F)F)cc2)CC1	27.8	–
Cc1nc(C)c(CNC2CCN(C(=O)c3cc4cc(Cl)ccc4n3Cc3ccc(Cl)cc3)C2)nc1C (configuration not stated)	42.5	–
O=C(c1cc2cc(Cl)ccc2n1Cc1ccc(Cl)cc1)N1CCN(Cc2ccc(Cl)cc2)CC1	40.5	IC50 [2]: 0.209 µM; IC50 [3]: 0.361 µM
Cc1ccc(CN2CCN(C(=O)c3cc4cc(Cl)ccc4n3Cc3ccc(F)cc3)CC2)cc1	32.9	–
C[C@@H]1C[C@H]2[C@@H]3CCC4=CC(=O)C=C[C@]4(C)[C@@]3(F)[C@@H](O)C[C@]2(C)[C@@]1(O)C(=O)CO [DEXAMETHASONE]	–	inhibition in vivo at 0.5 mg/kg (Mus musculus [4]): 46.8 to 63.8%
CC(c1cc2ccccc2s1)N(O)C(N)=O (configuration not stated) [ZILEUTON]	–	IC50 [2]: 0.0389 µM
